Measured values reported in ChEMBL document CHEMBL1142610, “Phenanthroquinolizidine alkaloids from the roots of Boehmeria pannosa potently inhibit hypoxia-inducible factor-1 in AGS human gastric cancer cells” (J Nat Prod, 2006).
Activity calls are given as the source filed them. The calls are words filed in the database; no cut-off is given here.

Tests used:
[1] = Inhibition of hypoxia-induced HIF1 activation
Summary of the method: (§1)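 AGS cells transiently cotransfected with pGL3-HRE-Luc (six HRE copies from human VEGF gene) plus pRL-CMV, plated 4 × 10^4 cells/well, grown 48 h. Then treated with graded concentrations and held 16 h in hypoxia (1% O2, 94% N2, 5% CO2). Dual-luciferase read-out, firefly normalized to renilla. 17-DMAG positive control. At least three independent experiments.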

[2] = target: T1, Hypoxia inducible factors; HIF-1-alpha, HIF-2-alpha (Homo sapiens, UniProt Q16665+Q99814); assay: Inhibition of hypoxia-induced HIF1 activation in human AGS cells at 300 nM after 16 hrs by pGL3-HRE-luciferase reporter gene assay; assay type: cell-based; summary of the method: as §1
[3] = target: Hypoxia-inducible factor 1-alpha (Homo sapiens) (UniProt Q16665); assay: Inhibition of hypoxia-induced HIF1alpha protein accumulation in human AGS cells after 12 hrs by Western blot; assay type: cell-based
Chain of Hypoxia-inducible factor 1-alpha (Homo sapiens) (Q16665 whole entry, looked up): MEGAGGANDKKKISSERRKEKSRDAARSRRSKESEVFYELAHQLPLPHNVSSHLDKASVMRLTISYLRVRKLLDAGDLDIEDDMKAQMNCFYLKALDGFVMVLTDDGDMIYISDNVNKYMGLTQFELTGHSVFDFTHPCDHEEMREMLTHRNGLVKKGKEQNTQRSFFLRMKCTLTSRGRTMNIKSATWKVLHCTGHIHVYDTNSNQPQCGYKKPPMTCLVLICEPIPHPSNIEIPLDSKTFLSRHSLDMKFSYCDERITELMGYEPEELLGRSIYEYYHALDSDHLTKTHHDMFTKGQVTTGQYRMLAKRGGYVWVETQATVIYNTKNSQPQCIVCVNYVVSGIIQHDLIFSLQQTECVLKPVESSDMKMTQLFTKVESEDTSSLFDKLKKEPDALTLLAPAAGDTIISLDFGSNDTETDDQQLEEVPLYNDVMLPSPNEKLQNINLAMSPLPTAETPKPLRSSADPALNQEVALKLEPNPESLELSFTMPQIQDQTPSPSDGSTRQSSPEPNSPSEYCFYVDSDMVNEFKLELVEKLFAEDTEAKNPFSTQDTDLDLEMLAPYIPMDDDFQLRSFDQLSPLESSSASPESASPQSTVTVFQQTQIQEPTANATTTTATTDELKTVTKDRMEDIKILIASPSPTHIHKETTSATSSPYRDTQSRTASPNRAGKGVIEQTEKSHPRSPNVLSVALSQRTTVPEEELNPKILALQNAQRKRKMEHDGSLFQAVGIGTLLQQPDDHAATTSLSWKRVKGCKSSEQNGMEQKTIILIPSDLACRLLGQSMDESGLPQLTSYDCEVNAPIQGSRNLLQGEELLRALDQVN
Summary of the method: (§2)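 AGS cells plated at 1.5 × 10^5 cells/cm2 and left overnight at 37 °C. Pretreated 1 h with graded concentrations, then 12 h hypoxia (1% O2, 94% N2, 5% CO2, 37 °C). Total lysates (50 µg) run on 6% SDS-PAGE. Blotted with monoclonal anti-HIF-1α or anti-HIF-1β, ECL detection. TOPO I served as loading control. At least three experiments.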

[4] = target: T1, Hypoxia inducible factors; HIF-1-alpha, HIF-2-alpha; assay: Inhibition of hypoxia-induced HIF1 activation in human AGS cells after 16 hrs by pGL3-HRE-luciferase reporter gene assay; assay type: cell-based; summary of the method: as §1
[5] = target: Aryl hydrocarbon receptor nuclear translocator (Homo sapiens) (UniProt P27540); assay: Inhibition of hypoxia-induced HIF1beta protein accumulation in human AGS cells after 12 hrs by Western blot; assay type: cell-based; summary of the method: as §2
Chain of Aryl hydrocarbon receptor nuclear translocator (Homo sapiens) (P27540 whole entry): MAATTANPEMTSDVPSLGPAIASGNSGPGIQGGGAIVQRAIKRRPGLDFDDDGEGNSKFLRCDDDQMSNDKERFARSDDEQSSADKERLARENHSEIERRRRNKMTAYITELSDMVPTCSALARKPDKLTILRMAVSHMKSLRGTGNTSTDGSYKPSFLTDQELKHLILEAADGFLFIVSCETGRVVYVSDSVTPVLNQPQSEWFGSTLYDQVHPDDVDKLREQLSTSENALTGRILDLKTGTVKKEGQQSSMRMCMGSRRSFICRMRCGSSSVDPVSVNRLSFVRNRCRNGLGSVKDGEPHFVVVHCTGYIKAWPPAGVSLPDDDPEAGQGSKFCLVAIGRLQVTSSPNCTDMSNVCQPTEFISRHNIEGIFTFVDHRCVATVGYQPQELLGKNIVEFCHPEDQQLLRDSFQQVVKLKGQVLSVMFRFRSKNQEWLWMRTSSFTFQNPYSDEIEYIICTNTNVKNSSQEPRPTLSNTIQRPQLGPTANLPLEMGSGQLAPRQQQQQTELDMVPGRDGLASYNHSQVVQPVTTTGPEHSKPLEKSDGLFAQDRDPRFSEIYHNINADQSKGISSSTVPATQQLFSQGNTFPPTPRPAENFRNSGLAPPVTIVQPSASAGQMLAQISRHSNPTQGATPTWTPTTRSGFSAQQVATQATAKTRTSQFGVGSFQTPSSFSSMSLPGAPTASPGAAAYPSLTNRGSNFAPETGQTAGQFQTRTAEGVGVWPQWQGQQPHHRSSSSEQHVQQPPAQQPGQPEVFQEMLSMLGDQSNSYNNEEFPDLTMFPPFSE

AGS = assay: Inhibition of hypoxia-induced VEGF expression in human AGS cells after 16 hrs by RT-PCR analysis; assay type: functional, cell-based
Summary of the method: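 AGS cells at 1.5 × 10^5 cells/cm2 pretreated 1 h with graded concentrations, then 16 h hypoxia (1% O2). Total RNA isolated and VEGF transcript detected by RT-PCR: 25 cycles (94 °C 30 s, 58 °C 30 s, 72 °C 1 min). Products run on 2% agarose with ethidium bromide staining. At least three experiments.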

[6] = target: T1, Hypoxia inducible factors; HIF-1-alpha, HIF-2-alpha; assay: Inhibition of hypoxia-induced HIF1 activation in human AGS cells at 100 nM after 16 hrs by pGL3-HRE-luciferase reporter gene assay; assay type: cell-based; summary of the method: as §1

Row | IC50 [1] [nM] | Activity [2] | Compound | Activity [3] | IC50 [4] [nM] | Activity [5] | Activity (AGS) | Activity [6]
1 | 3 | – | COc1ccc([C@@H](O)[C@@H](C)Oc2ccc([C@H]3O[C@H](c4ccc(O[C@H](C)[C@H](O)c5ccc6c(c5)OCO6)c(OC)c4)[C@H](C)[C@H]3C)cc2OC)cc1OC [MANASSANTIN B] | – | – | – | – | –
2 | – | Active | COc1ccc2c3c(c4cc(OC)c(OC)cc4c2c1)[C@@H](O)[C@H]1CCCCN1C3 | Dose-dependent effect | 48.1 | inactive | – | –
3 | – | – | COc1ccc2c3c(c4cc(OC)c(OC)cc4c2c1)C[C@H]1CCCCN1C3 [CRYPTOPLEURINE] | Dose-dependent effect | 8.7 | inactive | Dose-dependent effect | Active
